The values below come from PubChem BioAssay.

The source made the active and inactive calls.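 How the source made its calls, unless noted: active means viability at or below 30% in both replicate assays; inconclusive means viability at or below 30% in just one of the two assays; inactive means the rest.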

Experiment [1] in a line: Her2 expression decrease, cell viability multiplex – SKBR3 breast tumor cells, AlphaScreen, ATP viability, primary screen (AID 461;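 active means Her2 level under about 52% in both replicate screens, with viability over 70% of control, limit read from the data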;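 on Her2 level: lower value means less Her2 protein in the cells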;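 on viability: percent of carrier control wells set as 100% viability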). The conditions noted are these: SKBR3 Her2 protein level, 18-24 h, measured here: SKBR3 viability, ATP luminescence, at 10 µM.
The target in experiment [2] is Receptor tyrosine-protein kinase erbB-2 (Homo sapiens) (UniProt P04626). The description is as above. To be noted: 18-24 h, at 10 µM, stronger effect = lower value.
Chain of Receptor tyrosine-protein kinase erbB-2 (Homo sapiens) (P04626 whole entry, looked up): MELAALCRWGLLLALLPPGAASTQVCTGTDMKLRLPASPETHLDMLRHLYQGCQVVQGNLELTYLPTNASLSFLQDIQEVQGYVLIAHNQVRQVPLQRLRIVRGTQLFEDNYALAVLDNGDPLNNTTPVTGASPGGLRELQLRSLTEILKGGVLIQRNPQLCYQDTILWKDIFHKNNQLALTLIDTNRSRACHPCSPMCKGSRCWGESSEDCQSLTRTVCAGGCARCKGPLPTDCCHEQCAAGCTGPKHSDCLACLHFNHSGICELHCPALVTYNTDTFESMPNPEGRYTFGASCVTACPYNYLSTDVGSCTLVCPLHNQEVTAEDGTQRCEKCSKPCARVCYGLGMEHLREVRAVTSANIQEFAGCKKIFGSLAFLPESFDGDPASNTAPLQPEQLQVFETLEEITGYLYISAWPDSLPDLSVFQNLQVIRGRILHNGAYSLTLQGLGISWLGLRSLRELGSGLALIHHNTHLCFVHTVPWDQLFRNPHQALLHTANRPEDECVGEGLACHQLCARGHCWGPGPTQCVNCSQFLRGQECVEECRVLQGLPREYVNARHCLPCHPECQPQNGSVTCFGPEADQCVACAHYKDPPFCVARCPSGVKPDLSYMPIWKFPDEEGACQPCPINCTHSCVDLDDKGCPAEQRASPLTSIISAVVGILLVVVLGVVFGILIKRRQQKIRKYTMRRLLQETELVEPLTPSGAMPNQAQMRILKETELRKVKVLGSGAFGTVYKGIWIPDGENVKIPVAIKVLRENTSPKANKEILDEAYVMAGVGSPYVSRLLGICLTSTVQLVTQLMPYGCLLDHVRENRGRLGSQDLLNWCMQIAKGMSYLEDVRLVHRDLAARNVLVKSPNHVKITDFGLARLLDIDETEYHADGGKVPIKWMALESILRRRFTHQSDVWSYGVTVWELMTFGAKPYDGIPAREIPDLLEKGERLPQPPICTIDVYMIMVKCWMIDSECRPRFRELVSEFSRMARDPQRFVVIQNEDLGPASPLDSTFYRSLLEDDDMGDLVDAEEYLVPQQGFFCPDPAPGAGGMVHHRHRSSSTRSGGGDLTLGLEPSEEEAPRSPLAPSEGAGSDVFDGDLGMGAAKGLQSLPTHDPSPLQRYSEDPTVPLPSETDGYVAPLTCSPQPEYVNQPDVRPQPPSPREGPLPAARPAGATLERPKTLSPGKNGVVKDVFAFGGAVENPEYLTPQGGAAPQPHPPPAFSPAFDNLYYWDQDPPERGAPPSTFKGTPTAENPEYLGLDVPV
Experiment [3] in a line: reduced viability of SK-BR-3 breast cancer cells – cell-based, 24 h, human, pilot screen (AID 572;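 active means viability at or below 10% of carrier control in both of two separate runs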;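 further: compound exposure lasted between 18 and 24 h rather than exactly 24 h; 100% = carrier-treated control wells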). The conditions noted are these: SK-BR-3 viability, CellTiter-Glo luminescence, at 10 µM, stronger effect = lower value.
The nature of experiment [4]: HUVEC growth inhibition – cell-based, human, primary screen (AID 575).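 Further: 100% = median of untreated cell wells with 0.1% DMSO on each plate.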 The conditions noted are these: HUVEC proliferation, CellTiter-Glo luminescence, 72 h; at 10 µM; stronger effect = lower value. In a few lines: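 Test system: HUVEC primary cells. Quantity: 1250 endothelial cells in each well. Dosing: single-point 10 µM, DMSO 0.1% final. Incubation: 72 h treatment at 37 °C. Measured by: CTG luminescence. Control set: DMSO cell controls and MePR drug controls. Plate: collagen-coated 384-well format.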
On the technique in general: In ATP-based viability assays light output follows the ATP content of the culture.

Experiment [5] can be described thus: H69AR cell proliferation blockers – human, duplicate replicates, primary screen (AID 580;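 active means viability at or under a set limit in both replicates, limit being median viability minus 3 SD, cut at about 48% in these data, passing the limit was not always enough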;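 further: 100% = mean luminescence of untreated wells and 0% = no signal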). The conditions noted are these: H69AR lung tumor cells viability, ATP luminescence, 72 h; at 10 µM; stronger effect = lower value.
Experiment [6] can be described thus: MRP1 drug-resistance reversers in H69AR cells – cell-based, doxorubicin co-treatment, pilot screen (AID 601;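 active means viability loss from added drug above about 55%, and viability with drug at most 40%, in both replicates, limit read from the data, passing the limit was not always enough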). To be noted: CellTiter-Glo, 72 h, at 10 µM; for differential viability (reversal): stronger effect = higher value.
Experiment [7] can be described thus: yeast transport mutant growth inhibition pilot in 384-well plates, post-Golgi transport modulator project (AID 636; in the data active means inhibition above about 31%). The conditions noted are these: absorbance 615 nm, about 18 h, stronger effect = higher value.
Experiment [8] can be described thus: growth suppression of yeast trafficking mutant, preliminary HTS, modulators of trafficking downstream of Golgi apparatus project, 1536-format plate, OD 615 nm (AID 637; in the data active means inhibition above about 30%). To be noted: yeast transport mutant growth, absorbance 615 nm, 18 h; stronger effect = higher value.
[9] abbreviates: H69AR cells + 2 uM doxorubicin, measured here: viability with 2 uM doxorubicin, stronger effect = lower value.
Setting [10] is: H69AR cells, compound alone cytotoxicity.

For the molecule `CC(=O)[C@@]1(O)CC[C@H]2[C@@H]3CCC4=CC(=O)CC[C@]4(C)[C@H]3[C@@H](O)C[C@@]21C`, the viability (usually a read-out of living cells in per cent, often relative to untreated cells) in experiment [1] is 97%; in experiment [3], 97% (inactive); in experiment [4] it was 94.8% (inactive); in experiment [5] it was 99.5% (inactive); in experiment [6] (setting [9]), 99.2%; in experiment [6] (setting [10]), 99.5%. Further, the Her2 level in experiment [2] is 104% (inactive). In addition, the differential viability (reversal) in experiment [6] (H69AR cells + 2 uM doxorubicin) is 0.36% (inactive).

In the case of `CN1CCN2c3ccccc3Cc3ccccc3C2C1` (stereo not drawn), the viability was 82.5% in experiment [1]; 82.5% (inactive) in experiment [3]; 73.4% (inactive) in experiment [4]; 90.2% (inactive) in experiment [5]; 89.1% in experiment [6] (setting [9]); 90.2% in experiment [6] (setting [10]). Besides, the Her2 level in experiment [2] is 117% (inactive). Also, in experiment [6] (H69AR cells + 2 uM doxorubicin), the differential viability (reversal) is 1.02% (inactive).

In the case of `CCOC(=O)CSc1nnc(NC(=O)c2cccc(S(=O)(=O)N3CCCCC3)c2)s1`, the viability in experiment [1] is 94%; in experiment [3], 94% (inactive); in experiment [4], 79.6% (inactive); in experiment [5] it was 101% (inactive); in experiment [6] (setting [9]), 91.2%; in experiment [6] (setting [10]), 101%. Further, the Her2 level in experiment [2] is 87.5% (inactive). For the same molecule, in experiment [6] (H69AR cells + 2 uM doxorubicin), the differential viability (reversal) is 9.55% (inactive). The inhibition (as a rule, the relative decrease from the control value, in per cent) is -3.03% (inactive) in experiment [7] and -1.67% (inactive) in experiment [8].

As to `CC1(C)O[C@@H]2C[C@H]3[C@@H]4C[C@H](F)C5=CC(=O)C=C[C@]5(C)[C@@]4(F)[C@@H](O)C[C@]3(C)[C@]2(C(=O)CO)O1`, the viability is 94% in experiment [1]; 94% (inactive) in experiment [3]; 90.5% (inactive) in experiment [4]; 94.1% (inactive) in experiment [5]; 92.2% in experiment [6] (setting [9]); 94.1% in experiment [6] (setting [10]). In addition, in experiment [2], the Her2 level was 110% (inactive). Besides, the differential viability (reversal) in experiment [6] (H69AR cells + 2 uM doxorubicin) is 1.96% (inactive).

With `O=C(CCCN1CC=C(n2c(=O)[nH]c3ccccc32)CC1)c1ccc(F)cc1`, the viability in experiment [1] is 77%; in experiment [3], 77% (inactive); in experiment [4], 98.4% (inactive); in experiment [5], 86.2% (inactive); in experiment [6] (setting [9]), 75.1%; in experiment [6] (setting [10]), 86.2%. For the same molecule, the Her2 level in experiment [2] was 103% (inactive). Further, the differential viability (reversal) in experiment [6] (H69AR cells + 2 uM doxorubicin) was 11.1% (inactive).

For `C[C@@H]1C[C@H]2[C@@H]3C[C@H](F)C4=CC(=O)C=C[C@]4(C)[C@@]3(F)[C@@H](O)C[C@]2(C)[C@@]1(O)C(=O)CO`, the viability is 74% in experiment [1]; 74% (inactive) in experiment [3]; 113% (inactive) in experiment [4]; 92.7% (inactive) in experiment [5]; 96.5% in experiment [6] (setting [9]); 92.7% in experiment [6] (setting [10]). Further, in experiment [2], the Her2 level was 118% (inactive). Also, in experiment [6] (H69AR cells + 2 uM doxorubicin), the differential viability (reversal) was -3.78% (inactive).

With `CCC1(c2ccccc2)C(=O)NCNC1=O`, the viability was 96.5% in experiment [1]; 96.5% (inactive) in experiment [3]; 116% (inactive) in experiment [4]; 102% (inactive) in experiment [5]; 85.7% in experiment [6] (setting [9]); 102% in experiment [6] (setting [10]). Moreover, the Her2 level in experiment [2] is 102% (inactive). Also, the differential viability (reversal) in experiment [6] (H69AR cells + 2 uM doxorubicin) was 16.5% (inactive).

On to `CCC(NC(C)C)C(O)c1ccc(O)c(O)c1` (stereo not drawn), for which the viability in experiment [1] was 87.5%; in experiment [3], 87.5% (inactive); in experiment [4], 105% (inactive); in experiment [5], 85% (inactive); in experiment [6] (setting [9]), 91.5%; in experiment [6] (setting [10]), 85%. Moreover, in experiment [2], the Her2 level was 88% (inactive). Besides, in experiment [6] (H69AR cells + 2 uM doxorubicin), the differential viability (reversal) is -6.46% (inactive).

For `CCOc1cccc(-c2nnc3sc(COc4ccc(OC)cc4)nn23)c1`, the viability in experiment [1] was 72.5%; in experiment [3], 72.5% (inactive); in experiment [4], 68.3% (inactive); in experiment [5], 85.5% (inactive); in experiment [6] (setting [9]) it was 86.9%; in experiment [6] (setting [10]) it was 85.5%. For the same molecule, in experiment [2], the Her2 level is 102% (inactive). Further, the differential viability (reversal) in experiment [6] (H69AR cells + 2 uM doxorubicin) is -1.33% (inactive). The inhibition is -1.95% (inactive) in experiment [7] and -6.39% (inactive) in experiment [8].

With `C[C@]12CC[C@H]3[C@@H](CCC4=CC(=O)CC[C@@]43C)[C@@H]1CC[C@@H]2C(=O)CO`, the viability is 106% in experiment [1]; 106% (inactive) in experiment [3]; 56.6% (inactive) in experiment [4]; 78.6% (inactive) in experiment [5]; 94.9% in experiment [6] (setting [9]); 78.6% in experiment [6] (setting [10]). For the same molecule, the Her2 level in experiment [2] is 90.5% (inactive). The differential viability (reversal) in experiment [6] (H69AR cells + 2 uM doxorubicin) was -16.3% (inactive).

Regarding `CCCNCC(O)COc1ccccc1C(=O)CCc1ccccc1` (stereo not drawn), the viability was 97% in experiment [1]; 97% (inactive) in experiment [3]; 97.2% (inactive) in experiment [4]; 87.1% (inactive) in experiment [5]; 84.8% in experiment [6] (setting [9]); 87.1% in experiment [6] (setting [10]). Moreover, the Her2 level in experiment [2] is 100% (inactive). Further, the differential viability (reversal) in experiment [6] (H69AR cells + 2 uM doxorubicin) was 2.24% (inactive).

On to `CC[N+](C)(C)Cc1ccccc1Br`, for which the viability in experiment [1] is 102%; in experiment [3], 102% (inactive); in experiment [4], 107% (inactive); in experiment [5] it was 98.8% (inactive); in experiment [6] (setting [9]) it was 103%; in experiment [6] (setting [10]), 98.8%. For the same molecule, in experiment [2], the Her2 level is 92% (inactive). In addition, the differential viability (reversal) in experiment [6] (H69AR cells + 2 uM doxorubicin) is -4.18% (inactive).

Turning to `CCN(CC)CC#CCOC(=O)C(O)(c1ccccc1)C1CCCCC1` (stereo not drawn), the viability in experiment [1] is 82%; in experiment [3], 82% (inactive); in experiment [4] it was 79.6% (inactive); in experiment [5], 71.7% (inactive); in experiment [6] (setting [9]), 72.1%; in experiment [6] (setting [10]) it was 71.7%. Besides, in experiment [2], the Her2 level was 99% (inactive). The differential viability (reversal) in experiment [6] (H69AR cells + 2 uM doxorubicin) was -0.33% (inactive).

For the molecule `NC(N)=NS(=O)(=O)c1ccc(N)cc1`, the viability in experiment [1] is 100%; in experiment [3], 100% (inactive); in experiment [4], 89.2% (inactive); in experiment [5], 98.8% (inactive); in experiment [6] (setting [9]) it was 102%; in experiment [6] (setting [10]) it was 98.8%. The Her2 level in experiment [2] is 105% (inactive). Also, in experiment [6] (H69AR cells + 2 uM doxorubicin), the differential viability (reversal) was -2.93% (inactive).

In the case of `CCOC(=O)[C@H](CCc1ccccc1)N[C@@H](C)C(=O)N1CCC[C@H]1C(=O)O`, the viability in experiment [1] is 116%; in experiment [3], 116% (inactive); in experiment [4] it was 103% (inactive); in experiment [5], 88.6% (inactive); in experiment [6] (setting [9]) it was 97.4%; in experiment [6] (setting [10]) it was 88.6%. In experiment [2], the Her2 level was 100% (inactive). Further, the differential viability (reversal) in experiment [6] (H69AR cells + 2 uM doxorubicin) is -8.79% (inactive).

Consider `CC(=O)NS(=O)(=O)c1ccc(N)cc1`, for which the viability in experiment [1] was 118%; in experiment [3], 118% (inactive); in experiment [4], 90% (inactive); in experiment [5] it was 102% (inactive); in experiment [6] (setting [9]), 95.4%; in experiment [6] (setting [10]), 102%. For the same molecule, the Her2 level in experiment [2] is 124% (inactive). For the same molecule, in experiment [6] (H69AR cells + 2 uM doxorubicin), the differential viability (reversal) is 6.32% (inactive).

With `CN1CCCN=C1COC(=O)C(O)(c1ccccc1)C1CCCCC1` (stereo not drawn), the viability in experiment [1] was 95%; in experiment [3], 95% (inactive); in experiment [4], 95% (inactive); in experiment [5], 91.6% (inactive); in experiment [6] (setting [9]), 88.4%; in experiment [6] (setting [10]), 91.6%. In addition, the Her2 level in experiment [2] is 79.5% (inactive). For the same molecule, in experiment [6] (H69AR cells + 2 uM doxorubicin), the differential viability (reversal) is 3.15% (inactive).

On to `CN(CCO)CC(O)Cn1cnc2c1c(=O)n(C)c(=O)n2C` (stereo not drawn) (tested in a mixture with another compound), for which the viability in experiment [1] was 87%; in experiment [3], 87% (inactive); in experiment [4], 94.1% (inactive); in experiment [5], 83.6% (inactive); in experiment [6] (setting [9]) it was 85.9%; in experiment [6] (setting [10]), 83.6%. Moreover, the Her2 level in experiment [2] is 88.5% (inactive). Further, in experiment [6] (H69AR cells + 2 uM doxorubicin), the differential viability (reversal) was -2.31% (inactive).
